# Experimental data of several laboratories.
# Lines come from different studies, so protocols differ. pIC50: −log10 of the molar value.
# Organism: Escherichia coli
SMILES,assay,test system,conditions,endpoint,result
C=CCOc1c(C)c(O)c(C(=O)/C=C/c2ccccc2)c(OC)c1C,"microbial killing, broth dilution",ATCC25922,,MBC,> 5000 µg/mL
N=C(N)c1ccccc1OCCCCCOc1ccccc1C(=N)N,microbial growth,BW25113,,MIC,> 200 µg/mL
CN1CC(O)=C(C(=O)NC(C(=O)NC2C(=O)N3C2SC(C)(C)C3C(=O)O)c2ccccc2)C1=O (stereo not drawn),"microbial growth, well diffusion",BW25113,200 µM,inhibition zone,10.5 mm
O=C(Sc1cccccc1=O)c1ccccc1C(F)(F)F,"microbial growth, broth dilution",ATCC35218,,MIC80,19.8 µM
N=C(N)c1ccc(OCCS(=O)(=O)CCOc2ccc(C(=N)N)cc2)cc1,"microbial growth, broth dilution",BW25113,,MIC,> 200 µg/mL
CCOC(=O)c1c(N)csc1-c1cn(-c2ccccc2)nc1-c1ccc(C)cc1,"microbial killing, broth dilution",,,MBC,0.125 µg/mL
CC(C)c1ccc(O)c(=O)cc1,"microbial growth, broth dilution",ATCC35218,,MIC80,58.1 µM
COc1cc(C=Cc2cc(-c3ccc(N(C)C)cc3)nc(O)n2)ccc1O,"microbial growth, disc diffusion",ATCC25922,250 µg/mL,inhibition zone,6 mm
O=[N+]([O-])c1ccc(-n2cc(COc3cccc4cccnc34)nn2)cc1,"microbial growth, broth dilution",ATCC25922,,IC50,664 µg/mL
O=C(O)c1cn(C2CC2)c2cc(N3CCNCC3)c(F)cc2c1=O,microbial growth,SG458,1000 µg/mL,inhibition zone,28.5 mm
NS(=O)(=O)c1ccc(-n2cc(COc3cccc4cccnc34)nn2)cc1,"microbial growth, broth dilution",ATCC25922,,IC50,880 µg/mL
COc1cc(C=CC(=O)CC(c2ccc(N(C)C)cc2)n2ccnc2)ccc1O (stereo not drawn),"microbial growth, disc diffusion",ATCC25922,250 µg/mL,inhibition zone,8 mm
CC1(C)SC2C(NC(=O)C(NC(=O)C3=C(O)C4(CC4)NC3=O)c3ccccc3)C(=O)N2C1C(=O)O (stereo not drawn),"microbial growth, well diffusion",BW25113,200 µM,inhibition zone,10 mm
Cc1ccc(C(C)C)cc1OCc1cn(-c2ccc(Cl)cc2)nn1,"microbial growth, broth dilution",ATCC25922,,IC50,655 µg/mL
CSc1ccc(-c2nc3ccc(C)cc3[nH]2)cc1,"microbial growth, broth dilution",ATCC25922,,MIC,32 µg/mL
CC1(C)S[C@@H]2[C@H](NC(=O)[C@H](N)c3ccccc3)C(=O)N2[C@H]1C(=O)O,"microbial growth, well diffusion",BW25113,200 µM,inhibition zone,14 mm
N=C(N)c1ccccc1OCc1cccc(COc2ccccc2C(=N)N)c1,"microbial growth, broth dilution",BW25113,,MIC,> 200 µg/mL
O=[N+]([O-])c1ccc(-c2nc3ccccc3[nH]2)cc1,"microbial growth, broth dilution",ATCC25922,,MIC,128 µg/mL
CC(C)Oc1c(NC(=O)c2ccc(NC(=O)[C@H](CC(N)=O)NC(=O)c3ccc(-c4nn[nH]c4-c4ccc(C#N)cc4)cc3)cc2)ccc(C(=O)Nc2ccc(C(=O)O)cc2)c1O,microbial growth,DSM1116,,MIC,> 64 µg/mL
COc1ccc(-n2cc(COc3cc(C(C)C)ccc3C)nn2)cc1,"microbial growth, broth dilution",ATCC25922,,IC50,320 µg/mL
Cc1ccc2nc(-c3ccc([N+](=O)[O-])cc3)[nH]c2c1,"microbial growth, broth dilution",ATCC25922,,MIC,64 µg/mL
CCCCCC(=O)Oc1c(C)c(O)c(C(=O)/C=C/c2ccccc2)c(OC)c1C,"microbial killing, broth dilution",ATCC25922,,MBC,> 5000 µg/mL
O=C(N[C@H](CO)[C@H](O)c1ccc([N+](=O)[O-])cc1)C(Cl)Cl,microbial growth,ATCC25922,,MIC90,0.98 µg/mL
CC1(C)S[C@@H]2[C@H](NC(=O)[C@H](N)c3ccccc3)C(=O)N2[C@H]1C(=O)O,"microbial growth, disc diffusion",,50 µg/disc,inhibition zone,21 mm
COc1c(N2C[C@@H]3CCCN[C@@H]3C2)c(F)cc2c(=O)c(C(=O)O)cn(C3CC3)c12,microbial growth,ATCC25922,,MIC90,0.06 µg/mL
c1ccc2[nH]c(-c3ccncc3)nc2c1,"microbial growth, broth dilution",ATCC25922,,MIC,128 µg/mL
O=S(=O)(Oc1cccc2cccnc12)c1ccccc1,"microbial growth, broth dilution",ATCC25922,,IC50,277 µg/mL
O=C(N/N=C/c1ccc([N+](=O)[O-])o1)c1ccc(O)cc1,microbial growth,ATCC25922,,MIC90,0.49 µg/mL
CC(C)Oc1c(NC(=O)c2ccc(NC(=O)[C@H](CC(N)=O)NC(=O)c3ccc(NC(=O)c4ccc(C(F)(F)F)cc4)cc3)cc2)ccc(C(=O)Nc2ccc(C(=O)O)cc2)c1O,microbial growth,DSM1116,,MIC,0.5 µg/mL
COc1c(C)c(O)c(C)c(O)c1C(=O)/C=C/c1ccccc1,"microbial killing, broth dilution",ATCC25922,,MBC,> 5000 µg/mL
C=CCn1c(-c2ccc(Cl)cc2)nc2ccccc21,"microbial growth, broth dilution",ATCC25922,,MIC,64 µg/mL
O=C1C=C(O)C(=O)c2ccccc21,"microbial growth, broth dilution",ATCC25922,,IC50,179 µg/mL
CC(C)Oc1c(NC(=O)c2ccc(NC(=O)[C@H](CC(N)=O)NC(=O)c3ccc(CCNC(=O)c4ccc(C#N)cc4)cc3)cc2)ccc(C(=O)Nc2ccc(C(=O)O)cc2)c1O,microbial growth,DSM1116,,MIC,0.25 µg/mL
C#CCCCCCCCCC=CCC(O)CC(O)CO (stereo not drawn),"microbial growth, broth dilution",ATCC35218,,IC50,> 200 µg/mL
Cc1ccc(S(=O)(=O)Oc2cc(C(C)C)ccc2C)cc1,"microbial growth, broth dilution",ATCC25922,,IC50,317 µg/mL
COc1cc(C=CC(=O)CC(c2ccc([N+](=O)[O-])cc2)n2ccnc2)ccc1O (stereo not drawn),"microbial growth, disc diffusion",ATCC25922,250 µg/mL,inhibition zone,7.67 mm
COc1c(C)c(OC(C)=O)c(C)c(O)c1C(=O)/C=C/c1ccccc1,"microbial killing, broth dilution",ATCC25922,,MBC,> 5000 µg/mL
COc1ccc(-n2cc(COC3=CC(=O)c4ccccc4C3=O)nn2)cc1,"microbial growth, broth dilution",ATCC25922,,IC50,314 µg/mL
O=c1cccccc1Sc1cccccc1=O,"microbial growth, broth dilution",ATCC35218,,MIC80,13.2 µM
Oc1ccc(-c2ccsc2)cc1O,microbial growth,AS19,10 h,pIC50,4.52
CCCC(=O)Oc1c(C)c(O)c(C(=O)/C=C/c2ccccc2)c(OC)c1C,"microbial killing, broth dilution",ATCC25922,,MBC,> 5000 µg/mL
N=C(N)c1ccc(OCc2ccc3ccc(COc4ccc(C(=N)N)cc4)cc3c2)cc1,microbial growth,BW25113,,MIC,≥ 200 µg/mL
